Usually EC50 stands for the concentration giving half of the maximal effect. The Ki is a measure of affinity in units of concentration, obtained from inhibition or displacement. Broadly, the Emax is the size of the effect at its maximum, as opposed to the concentration needed.

SMILES strings stand for the structures.

The target in assay [1] is T1, Kappa-type opioid receptor (Mus musculus, UniProt P33534). Briefly: Agonist activity at mouse kappa opioid receptor […] assessed as beta-arrestin 2 recruitment using furimazine as a substrate preincubated for 5 mins followed by ligand addition measured for 35 mins by BRET assay. In kind it is functional, HEK293, Cell membrane. For orientation: Activated receptors often draw arrestin, which recruitment assays turn into a signal.

The target in assay [2] is T1, Kappa-type opioid receptor. Description: Positive allosteric modulator activity in mouse kappa opioid receptor stably expressed in HEK293 cell membrane assessed as binding affinity of dyn A1-13 to orthosteric binding site incubated with dyn A1-13 alone for 90 mins by radioligand competition binding assay. In kind it is cell membranes. For orientation: Loss of bound radioactivity is the signal in a displacement assay; it reports binding, not function.

Assay [3] concerns the target T1, Kappa-type opioid receptor. Description: Positive allosteric modulator activity in mouse kappa opioid receptor stably expressed in HEK293 cell membrane assessed as inhibition of forskolin induced cAMP production by measuring dyn A1-13 EC50 incubated with dyn A1-13 alone measured after 30 mins by HTRF assay. The assay is classed as functional, cell membranes. Put shortly: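 HEK293 stably expressing mouse KOR (2000 cells/well), pretreated 30 min at 37 °C with T20K (0.03–10 μM) or none, then dyn A1–13 with 10 μM forskolin and 0.5 mM IBMX for 30 min at 37 °C. cAMP by HTRF (665/620 nm) after 1 h at room temperature. Triplicates; normalized to top dyn A1–13 concentration; three-parameter fit, slope 1.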
Background: Changes in cAMP serve as a functional read-out for many G protein-coupled receptors.

Assay [4] addresses Kappa-type opioid receptor (Mus musculus) (UniProt P33534). Briefly: Positive allosteric modulator activity in mouse kappa opioid receptor stably expressed in HEK293 cell membrane assessed as inhibition of forskolin induced cAMP production by measuring dyn A1-13 Emax incubated with dyn A1-13 alone measured after 30 mins by HTRF assay relative to control. The note with it: filed as positive allosteric modulator, dose 0.03 µM, time 60.0 min. In kind it is functional, cell membranes. The essentials: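 Stably transfected mouse KOR HEK293 cells were pretreated with modulator (0.03–10 μM) for 30 min at 37 °C. Dyn A1-13 or U50,488 plus forskolin (10 μM final) with IBMX were then added for a further 30 min at 37 °C. HTRF cAMP read at 665/620 nm. Normalised to the highest orthosteric agonist concentration; unconstrained three-parameter fit, slope 1; n = 4 (7 at 10 μM).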

Turning to `CC[C@H](C)[C@H](NC(=O)[C@H](CCCNC(=N)N)NC(=O)[C@H](CCCNC(=N)N)NC(=O)[C@H](CC(C)C)NC(=O)[C@H](Cc1ccccc1)NC(=O)CNC(=O)CNC(=O)[C@@H](N)Cc1ccc(O)cc1)C(=O)N[C@@H](CCCNC(=N)N)C(=O)N1CCC[C@H]1C(=O)N[C@@H](CCCCN)C(=O)N[C@@H](CC(C)C)C(=O)N[C@@H](CCCCN)C(=O)O` [ANALOG OF DYNORPHIN A], the figures for the EC50 in assay [1] and in assay [3] were 159 nM and 6.7 nM, respectively. Also, the Ki in assay [2] worked out at 0.3 nM. The Emax in assay [4] amounted to 100%.

(Values after ChEMBL document CHEMBL4831505, “Plant-Derived Cyclotides Modulate κ-Opioid Receptor Signaling” (J Nat Prod, 2021).)
